Source: ChEMBL document CHEMBL3227917, “Structure-activity relationships of dimeric Catharanthus alkaloids. 2. Experimental antitumor activities of N-substituted deacetylvinblastine amide (vindesine) sulfates” (J Med Chem, 1979)

Experiments:
[1] = Antitumor activity against mouse Gardner lymphosarcoma allografted in C3H mouse assessed as tumor growth inhibition at 0.40 mg/kg, ip administered daily for 8 to 10 days; format: functional; settings: route intraperitoneal, read-out: TGI
Summary of the method: (§1)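 Gardner lymphosarcoma in C3H mice; sulfate salts unless noted, given ip daily for 8–10 days, treatment starting 8 days after tumor implantation. Tumor growth inhibition scored as –, 0–25%; +, 26–50%; ++, 51–75%; +++, 76–100%; T, lethal to ≥5 of 10 animals per group. Average of one or more tests.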

[2] = Antitumor activity against mouse Gardner lymphosarcoma allografted in C3H mouse assessed as tumor growth inhibition at 0.30 mg/kg, ip administered daily for 8 to 10 days; format: functional; settings: route intraperitoneal, read-out: TGI; summary of the method: as §1
[3] = Antitumor activity against mouse Ridgway osteogenic sarcoma allografted in AKR mouse assessed as tumor growth inhibition at 0.30 mg/kg, ip administered daily for 8 to 10 days compound treatment commenced 8 days after tumor implantation; format: functional; settings: route intraperitoneal, read-out: TGI
[4] = tested on: CHO; test: Mitotic arrest in CHO cells assessed as increase in cell accumulation at 0.002 ug/ml; format: functional, Cricetulus griseus
Summary of the method: (§2)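 Chinese hamster ovary cells in tissue culture, scored for mitotic arrest as increase in cells in mitotic arrest over control: +++, 40–50%; ++, 15–40%; +, 10–15%; ±, 7–10%; –, 3–7%. Cytotoxicity noted separately.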

[5] = Antitumor activity against mouse P1534 cells allografted in DBA2 mouse assessed as tumor growth inhibition at 0.25 mg/kg, ip administered daily for 8 to 10 days; format: functional; settings: route intraperitoneal, read-out: TGI
Summary of the method: (§3)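 P1534(J) leukemia implanted sc in DBA2 mice; sulfate salts dosed ip daily for 8–10 days. Growth inhibition scored –, 0–25%; +, 26–50%; ++, 51–75%; +++, 76–100%; T, lethal to ≥5 of 10 animals per group. Average of one or more tests.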

[6] = Antitumor activity against mouse Gardner lymphosarcoma allografted in C3H mouse assessed as tumor growth inhibition at 0.20 mg/kg, ip administered daily for 8 to 10 days; format: functional; settings: route intraperitoneal, read-out: TGI; summary of the method: as §1
[7] = tested on: CHO; test: Mitotic arrest in CHO cells assessed as increase in cell accumulation at 0.02 ug/ml; format: functional, Cricetulus griseus; summary of the method: as §2
[8] = tested on: Mus musculus; test: Toxicity in C3H mouse allografted with mouse Gardner lymphosarcoma assessed as lethality at 0.5 mg/kg, ip administered daily for 8 to 10 days; format: organism-based; set-up: dose 0.5 mg/kg, route intraperitoneal; settings: in vivo
Summary of the method: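 Tumor-bearing mice given sulfate salts ip daily for 8–10 days; values are the average of one or more tests. Toxic means lethal to ≥5 of 10 animals per group.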

[9] = Antitumor activity against mouse Ridgway osteogenic sarcoma allografted in AKR mouse assessed as tumor growth inhibition at 0.20 mg/kg, ip administered daily for 8 to 10 days compound treatment commenced 8 days after tumor implantation; format: functional; settings: route intraperitoneal, read-out: TGI
[10] = Antitumor activity against mouse Gardner lymphosarcoma allografted in C3H mouse assessed as tumor growth inhibition at 0.05 mg/kg, ip administered daily for 8 to 10 days; format: functional; settings: route intraperitoneal, read-out: TGI; summary of the method: as §1
[11] = Antitumor activity against mouse Ridgway osteogenic sarcoma allografted in AKR mouse assessed as tumor growth inhibition at 0.05 mg/kg, ip administered daily for 8 to 10 days compound treatment commenced 8 days after tumor implantation; format: functional; settings: route intraperitoneal, read-out: TGI
[12] = Antitumor activity against mouse Ridgway osteogenic sarcoma allografted in AKR mouse assessed as tumor growth inhibition at 0.10 mg/kg, ip administered daily for 8 to 10 days compound treatment commenced 8 days after tumor implantation; format: functional; settings: route intraperitoneal, read-out: TGI
[13] = tested on: Mus musculus; test: Toxicity in mouse assessed as body weight at 0.5 mg/kg, ip administered twice per week for 4 weeks, then three doses per week for 3 weeks and finally six doses per week for 2 weeks measured at week 9 (reference value: 18.5 +/- 0.5 gms); settings: in vivo
[14] = Antitumor activity against mouse Ridgway osteogenic sarcoma allografted in AKR mouse assessed as tumor growth inhibition at 0.40 mg/kg, ip administered daily for 8 to 10 days compound treatment commenced 8 days after tumor implantation; format: functional; settings: route intraperitoneal, read-out: TGI
[15] = Antitumor activity against mouse Gardner lymphosarcoma allografted in C3H mouse assessed as tumor growth inhibition at 0.10 mg/kg, ip administered daily for 8 to 10 days; format: functional; settings: route intraperitoneal, read-out: TGI; summary of the method: as §1
[16] = tested on: CHO; test: Mitotic arrest in CHO cells assessed as increase in cell accumulation at 2 ug/ml; format: functional, Cricetulus griseus; summary of the method: as §2
[17] = tested on: CHO; test: Mitotic arrest in CHO cells assessed as increase in cell accumulation at 0.2 ug/ml; format: functional, Cricetulus griseus; summary of the method: as §2
[18] = tested on: P388/VCR; test: Antitumor activity against mouse P388/VCR cells allografted in B6D2F1 mouse assessed as increase in host lifespan at 1.20 mg/kg, ip administered on days 1, 5 and 9; format: functional; settings: dose 1.2 mg/kg; route intraperitoneal
Summary of the method: (§4)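 P388/VCR leukemia in groups of 10 B6D2F1 mice, run at Lilly using the cell strain received from NCI. Sulfate salts given ip on days 1, 5 and 9. Read-out is percent increase in lifespan.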

[19] = tested on: P388/VCR; test: Antitumor activity against mouse P388/VCR cells allografted in CD2F1 mouse assessed as increase in host lifespan at 0.36 mg/kg, ip administered on days 1, 5 and 9; format: functional; settings: route intraperitoneal
Summary of the method: (§5)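 Groups of eight male CD2F1 mice bearing P388 leukemia, run at NCI. Sulfate salts given ip on days 1, 5 and 9. Read-out is percent increase in lifespan.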

[20] = tested on: CHO; test: Cytotoxicity against CHO cells at 0.02 ug/ml; format: cell-based, Cricetulus griseus; settings: chinese hamster; summary of the method: as §2
[21] = tested on: P388/S; test: Antitumor activity against mouse P388/S cells allografted in CD2F1 mouse assessed as increase in host lifespan at 0.60 mg/kg, ip administered on days 1, 5 and 9; format: functional; settings: dose 0.6 mg/kg; route intraperitoneal; summary of the method: as §5
[22] = Antitumor activity against mouse P388/VCR/I/63 cells allografted in Dublin-CDF1 mouse assessed as increase in host lifespan at 1.5 mg/kg, ip administered on days 1, 5 and 9; format: functional; settings: route intraperitoneal
[23] = Antitumor activity against mouse P1534 cells allografted in DBA2 mouse assessed as tumor growth inhibition at 0.10 mg/kg, ip administered daily for 8 to 10 days; format: functional; settings: route intraperitoneal, read-out: TGI; summary of the method: as §3
[24] = tested on: Mus musculus; test: Toxicity in CD2F1 mouse allografted with mouse P388/VCR cells at 1.67 mg/kg, ip administered on days 1, 5 and 9; format: organism-based; set-up: dose 1.67 mg/kg, route intraperitoneal; settings: in vivo
[25] = Antitumor activity against mouse P388/VCR/I/63 cells allografted in Dublin-CDF1 mouse assessed as day of host death at 1.5 mg/kg, ip administered on days 1, 5 and 9 (reference value: 10 days); format: functional; settings: route intraperitoneal
[26] = tested on: P388/VCR; test: Antitumor activity against mouse P388/VCR cells allografted in CD2F1 mouse assessed as increase in host lifespan at 1.00 mg/kg, ip administered on days 1, 5 and 9; format: functional; settings: route intraperitoneal; summary of the method: as §5
[27] = Toxicity in iv dosed mouse assessed as lethality; format: organism-based; settings: in vivo
[28] = tested on: P388/VCR; test: Antitumor activity against mouse P388/VCR cells allografted in B6D2F1 mouse assessed as increase in host lifespan at 0.90 mg/kg, ip administered on days 1, 5 and 9; format: functional; settings: dose 0.9 mg/kg; route intraperitoneal; summary of the method: as §4
[29] = tested on: P388/VCR; test: Antitumor activity against mouse P388/VCR cells allografted in CD2F1 mouse assessed as increase in host lifespan at 0.60 mg/kg, ip administered on days 1, 5 and 9; format: functional; settings: dose 0.6 mg/kg; route intraperitoneal; summary of the method: as §5
[30] = tested on: P388/S; test: Antitumor activity against mouse P388/S cells allografted in CD2F1 mouse assessed as increase in host lifespan at 1.00 mg/kg, ip administered on days 1, 5 and 9; format: functional; settings: route intraperitoneal; summary of the method: as §5
[31] = tested on: P388/VCR; test: Antitumor activity against mouse P388/VCR cells allografted in B6D2F1 mouse assessed as increase in host lifespan at 0.60 mg/kg, ip administered on days 1, 5 and 9; format: functional; settings: dose 0.6 mg/kg; route intraperitoneal; summary of the method: as §4
[32] = Antitumor activity against mouse P1534 cells allografted in DBA2 mouse assessed as tumor growth inhibition at 0.20 mg/kg, ip administered daily for 8 to 10 days; format: functional; settings: route intraperitoneal, read-out: TGI; summary of the method: as §3
[33] = tested on: P388/S; test: Antitumor activity against mouse P388/S cells allografted in CD2F1 mouse assessed as increase in host lifespan at 1.67 mg/kg, ip administered on days 1, 5 and 9; format: functional; settings: route intraperitoneal; summary of the method: as §5
[34] = tested on: P388/S; test: Antitumor activity against mouse P388/S cells allografted in CD2F1 mouse assessed as increase in host lifespan at 0.36 mg/kg, ip administered on days 1, 5 and 9; format: functional; settings: route intraperitoneal; summary of the method: as §5

## CC[C@]1(O)C[C@H]2CN(CCc3c([nH]c4ccccc34)[C@@](C(=O)OC)(c3cc4c(cc3OC)N(C)[C@H]3[C@@](O)(C(=O)NC)[C@H](O)[C@]5(CC)C=CCN6CC[C@]43[C@@H]65)C2)C1.O=S(=O)(O)O
[1]
  inhibition in vivo at 0.4 mg/kg: 76%
[2]
  inhibition in vivo at 0.3 mg/kg: 76%
[3]
  inhibition in vivo at 0.3 mg/kg: 76%
[4]
  Activity: 3%
[5]
  inhibition in vivo at 0.25 mg/kg: 76%
[6]
  inhibition in vivo at 0.2 mg/kg: 76%
[7]
  Activity: 15%
[8]
  Activity: Toxic
[9]
  inhibition in vivo at 0.2 mg/kg: 51%
[10]
  inhibition in vivo at 0.05 mg/kg: 0%
[11]
  inhibition in vivo at 0.05 mg/kg: 0%
[12]
  inhibition in vivo at 0.1 mg/kg: 0%
[13]
  Activity: 24.6 g
[14]
  inhibition in vivo at 0.4 mg/kg: 76%
[15]
  inhibition in vivo at 0.1 mg/kg: 0%

## CC[C@]1(O)C[C@@H]2C[C@](C(=O)OC)(c3cc4c(cc3OC)N(C)[C@H]3[C@@](O)(C(N)=O)[C@H](O)[C@]5(CC)C=CCN6CC[C@]43[C@@H]65)c3[nH]c4ccccc4c3CC[N+]([O-])(C2)C1
[16]
  Activity: 15%
[17]
  Activity: 7%

## CC[C@]1(O)C[C@H]2CN(CCc3c([nH]c4ccccc34)[C@@](C(=O)OC)(c3cc4c(cc3OC)N(C=O)[C@H]3[C@@](O)(C(=O)OC)[C@H](OC(C)=O)[C@]5(CC)C=CCN6CC[C@]43[C@@H]65)C2)C1.O=S(=O)(O)O [VINCRISTINE SULFATE]
[18]
  Activity: 0%
[19]
  Activity: 0%
[20]
  Activity: Toxic
[21]
  Activity: 83%
[22]
  Activity: 50%
[23]
  inhibition in vivo at 0.1 mg/kg: 51%
[24]
  Activity: Toxic
[4]
  Activity: 10%
[5]
  inhibition in vivo at 0.25 mg/kg: 76%
[7]
  Activity: 40%
[25]
  Activity: 15 days
[26]
  Activity: 0%
[27]
  LD50: 2.1 mg/kg
[28]
  Activity: 0%
[29]
  Activity: 0%
[30]
  Activity: 138%
[31]
  Activity: 5%
[32]
  inhibition in vivo at 0.2 mg/kg: 76%
[33]
  Activity: 96%
[34]
  Activity: 83%
